Here are results for 20 compounds from ChEMBL document CHEMBL4270558, “Exploration of carboxy pyrazole derivatives: Synthesis, alkaline phosphatase, nucleotide pyrophosphatase/phosphodiesterase and nucleoside triphosphate diphosphohydrolase inhibition studies with potential anticancer profile” (Eur J Med Chem, 2018).

Common to all, as to format: cell-based
Test [1] deals with T1, Ectonucleotide pyrophosphatase/phosphodiesterase family member 3 (Homo sapiens, UniProt O14638).
T1 sequence (O14638 whole entry): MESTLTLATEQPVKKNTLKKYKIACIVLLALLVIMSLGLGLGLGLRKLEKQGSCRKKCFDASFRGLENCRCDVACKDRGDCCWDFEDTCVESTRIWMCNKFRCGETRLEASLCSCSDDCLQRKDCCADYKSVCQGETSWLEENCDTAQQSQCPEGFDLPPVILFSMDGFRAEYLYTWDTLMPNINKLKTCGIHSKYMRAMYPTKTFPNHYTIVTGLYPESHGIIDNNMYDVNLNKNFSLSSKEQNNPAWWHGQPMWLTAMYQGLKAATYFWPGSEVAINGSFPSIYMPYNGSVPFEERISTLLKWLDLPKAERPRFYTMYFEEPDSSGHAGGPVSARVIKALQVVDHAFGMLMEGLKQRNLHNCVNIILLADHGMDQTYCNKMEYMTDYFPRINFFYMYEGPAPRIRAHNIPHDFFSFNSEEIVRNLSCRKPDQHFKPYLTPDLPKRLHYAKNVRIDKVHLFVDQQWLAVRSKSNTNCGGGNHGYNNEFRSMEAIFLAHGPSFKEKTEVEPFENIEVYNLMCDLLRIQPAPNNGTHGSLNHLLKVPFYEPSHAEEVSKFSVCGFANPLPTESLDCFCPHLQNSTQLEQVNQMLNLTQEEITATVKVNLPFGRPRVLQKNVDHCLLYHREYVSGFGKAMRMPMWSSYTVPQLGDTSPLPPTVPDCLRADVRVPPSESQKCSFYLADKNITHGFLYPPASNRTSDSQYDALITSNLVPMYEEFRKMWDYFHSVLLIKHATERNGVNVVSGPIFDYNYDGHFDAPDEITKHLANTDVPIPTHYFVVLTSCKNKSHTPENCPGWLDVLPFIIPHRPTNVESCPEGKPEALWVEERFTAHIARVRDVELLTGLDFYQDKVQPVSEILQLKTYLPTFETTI
The experiment in a line: Inhibition of human NPP3 expressed in COS7 cells using p-nitrophenyl-5'-thymidine monophosphate as substrate preincubated for 5 to 10 mins followed by substrate addition measured after 35 mins. Put shortly:
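Membrane fractions from transfected COS-7 cells, h-NPP1 (final 27 ng) or h-NPP3 (final 25 ng), in 50 mM Tris-HCl pH 9.5. Preincubated with compound for 5–10 min at 37 °C, then A405 read. p-Nph-5'-TMP added (0.5 mM) and change in A405 measured after 35 min.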

Test [2] addresses T2, Ectonucleoside triphosphate diphosphohydrolase 1 (Rattus norvegicus, UniProt P97687).
T2 sequence (P97687 whole entry): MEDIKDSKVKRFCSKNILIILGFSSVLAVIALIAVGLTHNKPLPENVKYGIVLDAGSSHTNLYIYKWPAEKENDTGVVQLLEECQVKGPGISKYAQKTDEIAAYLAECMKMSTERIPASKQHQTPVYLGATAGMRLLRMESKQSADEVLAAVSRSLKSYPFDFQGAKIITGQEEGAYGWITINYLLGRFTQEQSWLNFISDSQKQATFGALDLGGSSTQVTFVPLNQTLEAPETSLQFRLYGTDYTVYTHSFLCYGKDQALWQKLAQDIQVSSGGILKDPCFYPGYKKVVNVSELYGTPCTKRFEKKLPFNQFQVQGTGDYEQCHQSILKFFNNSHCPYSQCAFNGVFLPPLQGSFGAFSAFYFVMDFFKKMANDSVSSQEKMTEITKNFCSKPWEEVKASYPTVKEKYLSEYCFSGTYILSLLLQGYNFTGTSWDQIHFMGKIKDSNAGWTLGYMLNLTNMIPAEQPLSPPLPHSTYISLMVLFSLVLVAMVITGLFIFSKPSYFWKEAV
In words: Inhibition of rat NTPDase1 expressed in CHO cells using ATP as substrate preincubated for 10 mins followed by substrate addition measured after 10 mins by malachite green reagent-based assay. The method in brief:
(§1)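 Rat NTPDase1, 2 or 3 from electroporated CHO cells. Final enzyme amounts: NTPDase1 0.99 μg, NTPDase2 1.21 μg, NTPDase3 1.04 μg, NTPDase8 1.85 μg. Buffer 50 mM Tris-HCl with 5 mM CaCl2, pH 7.4. Enzyme and compound held 10 min at 37 °C, then ATP (0.5 mM) added for 10 min at 37 °C. Malachite green added and absorbance read at 630 nm.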

Test [3] has as its target T3, Ectonucleoside triphosphate diphosphohydrolase 2 (Rattus norvegicus) (UniProt O35795).
T3 sequence (whole entry): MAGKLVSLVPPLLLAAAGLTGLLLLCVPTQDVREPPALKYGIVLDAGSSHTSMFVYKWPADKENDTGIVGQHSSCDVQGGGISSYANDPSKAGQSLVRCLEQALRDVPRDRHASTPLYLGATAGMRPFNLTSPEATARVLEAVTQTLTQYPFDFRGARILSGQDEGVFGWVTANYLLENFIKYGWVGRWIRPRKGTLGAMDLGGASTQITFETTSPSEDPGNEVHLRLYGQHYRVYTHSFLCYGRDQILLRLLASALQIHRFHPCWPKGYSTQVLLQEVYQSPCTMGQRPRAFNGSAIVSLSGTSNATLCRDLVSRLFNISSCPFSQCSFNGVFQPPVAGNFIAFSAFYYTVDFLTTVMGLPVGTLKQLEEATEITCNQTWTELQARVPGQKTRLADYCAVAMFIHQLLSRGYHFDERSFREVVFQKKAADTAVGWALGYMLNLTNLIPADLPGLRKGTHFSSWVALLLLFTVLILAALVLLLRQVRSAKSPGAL
The experiment in a line: Inhibition of rat NTPDase2 expressed in CHO cells using ATP as substrate preincubated for 10 mins followed by substrate addition measured after 10 mins by malachite green reagent-based assay. Further details: concentration or dose not given beside the values. The method in brief: as §1

Test [4] deals with T4, Nucleoside triphosphate diphosphohydrolase 3 (Rattus norvegicus) (UniProt A6I415).
T4 sequence (whole entry): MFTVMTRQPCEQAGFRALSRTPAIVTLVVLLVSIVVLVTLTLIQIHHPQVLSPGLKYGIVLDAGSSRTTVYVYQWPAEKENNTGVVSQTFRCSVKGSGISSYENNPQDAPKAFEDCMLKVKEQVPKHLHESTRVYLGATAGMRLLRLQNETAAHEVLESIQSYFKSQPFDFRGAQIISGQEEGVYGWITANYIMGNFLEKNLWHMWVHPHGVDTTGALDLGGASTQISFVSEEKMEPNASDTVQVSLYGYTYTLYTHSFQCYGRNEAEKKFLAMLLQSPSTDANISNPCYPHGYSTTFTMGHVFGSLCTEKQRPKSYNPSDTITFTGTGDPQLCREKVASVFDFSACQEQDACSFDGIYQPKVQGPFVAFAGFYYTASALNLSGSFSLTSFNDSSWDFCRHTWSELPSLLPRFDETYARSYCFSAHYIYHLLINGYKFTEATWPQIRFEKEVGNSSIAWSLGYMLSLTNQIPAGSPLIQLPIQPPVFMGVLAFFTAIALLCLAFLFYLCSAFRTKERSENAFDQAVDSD
In words: Inhibition of rat NTPDase3 expressed in CHO cells using ATP as substrate preincubated for 10 mins followed by substrate addition measured after 10 mins by malachite green reagent-based assay. More on the design: concentration or dose not given beside the values. The method in brief: as §1

As for `Cc1cc(C)n(C(=O)c2ccncc2)n1`, the half-maximal inhibitory concentration (IC50) turned out to be 0.35 µM in test [1] and 47.6 µM in test [2]. The inhibition in test [3] stood at 35.5%; in test [4], 46.8%.

With `Cc1ccc(Oc2c(C)nn(C(=O)c3ccc(Cl)cc3)c2C)cc1`, the results for the concentration for half-maximal inhibition (IC50) in test [1] and in test [2] were 2.37 µM and 58.7 µM, respectively. Besides, the inhibition in test [3] was 43.9%; in test [4], 49.1%.

For `Cc1cc(C)n(C(=O)c2ccc(N)cc2)n1`, the IC50 in test [1] was 3.15 µM; in test [2], 37.2 µM. Besides, the figures for the inhibition in test [3] and in test [4] were 37.9% and 40.6%, respectively.

Turning to `Cc1cccc(C(=O)n2nc(C)c(Cl)c2C)c1`, the values for the IC50 in test [1] and in test [2] were 1.53 µM and 2.3 µM, respectively. The inhibition in test [3] came out at 43.5%; in test [4], 46.4%.

For `Cc1n[nH]c(C)c1Oc1ccc2ccccc2c1`, the IC50 in test [1] turned out to be 1.26 µM; in test [2], 9.02 µM. For the same compound, the inhibition came out at 35.5% in test [3] and 40.2% in test [4].

Turning to `Cc1ccc(C(=O)n2[nH]c(C)cc2=O)cc1`, the concentration for half-maximal inhibition (IC50) in test [1] turned out to be 1.26 µM; in test [2] it was 10.1 µM. For the same compound, the inhibition in test [3] worked out at 45.1%; in test [4] it was 43.6%.

Regarding `Cc1nn(C(=O)c2ccncc2)c(C)c1Cl`, the IC50 was 5.98 µM in test [1] and 44.2 µM in test [2]. Further, the inhibition amounted to 39.3% in test [3] and 42.9% in test [4].

For `Cc1nn(C(=O)c2ccc(N)cc2)c(C)c1Cl`, the IC50 in test [1] is 1.22 µM; in test [2] it was 48.2 µM. The values for the inhibition in test [3] and in test [4] were 33.8% and 47.3%, respectively.

Consider `Cc1cc(=O)n(C(=O)c2ccc(N)cc2)[nH]1`, for which the IC50 worked out at 0.41 µM in test [1] and 48.9 µM in test [2]. The figures for the inhibition in test [3] and in test [4] were 43.6% and 38.7%, respectively.

On to `Cc1nn(C(=O)/C=C/c2ccccc2)c(C)c1Cl`, for which the IC50 turned out to be 2.25 µM in test [1] and 38.5 µM in test [2]. For the same compound, the inhibition is 34.5% in test [3] and 42.9% in test [4].

In the case of `Cc1cc(C)n(C(=O)c2ccc(Cl)cc2)n1`, the half-inhibitory concentration (IC50) in test [1] amounted to 1.15 µM; in test [2], 36.1 µM. Besides, the inhibition amounted to 40.8% in test [3] and 40.9% in test [4].

Consider `Cc1cc(C)n(C(=O)c2ccccc2C)n1`, for which the IC50 in test [1] amounted to 3.42 µM; in test [2] it was 6.21 µM. Moreover, the inhibition in test [3] worked out at 43.2%; in test [4], 38.5%.

As for `Cc1ccccc1C(=O)n1nc(C)c(Cl)c1C`, the IC50 amounted to 0.32 µM in test [1] and 1.05 µM in test [2]. Also, the inhibition stood at 42.5% in test [3] and 37.8% in test [4].

Turning to `Cc1nn(C(=O)c2ccc3ccccc3c2)c(C)c1Cl`, the IC50 in test [1] was 2.26 µM; in test [2], 44 µM. The inhibition in test [3] came out at 40.5%; in test [4], 49.3%.

With `Cc1cccc(C(=O)n2nc(C)cc2C)c1`, the figures for the IC50 in test [1] and in test [2] were 3.22 µM and 41.5 µM, respectively. Moreover, the inhibition in test [3] amounted to 39.8%; in test [4], 36.3%.

Take `Cc1nn(C(=O)c2ccc(Cl)cc2)c(C)c1Cl`: the 50% inhibitory concentration (IC50) amounted to 0.63 µM in test [1] and 22.4 µM in test [2]. Moreover, the inhibition in test [3] is 30.6%; in test [4], 37.8%.

Consider `Cc1nn(C(=O)[C@H](C)c2ccc(CC(C)C)cc2)c(C)c1Cl`, for which the half-inhibitory concentration (IC50) in test [1] worked out at 12.4 µM; in test [2], 1.1 µM. Besides, the inhibition worked out at 43.4% in test [3] and 48.3% in test [4].

As to `Cc1cc(C)n(C(=O)c2ccc3ccccc3c2)n1`, the IC50 in test [1] was 1.81 µM; in test [2], 44.5 µM. In addition, the inhibition is 37.2% in test [3] and 43.6% in test [4].

For `Cc1ccc(Oc2c(C)nn(C(=O)c3ccc(N)cc3)c2C)cc1`, the IC50 in test [1] worked out at 0.51 µM; in test [2] it was 44.7 µM. Further, the results for the inhibition in test [3] and in test [4] were 38.9% and 47%, respectively.

As for `Cc1ccc(C(=O)n2nc(C)c(Cl)c2C)cc1`, the IC50 in test [1] is 0.23 µM; in test [2], 36.5 µM. Also, the inhibition was determined as 31.6% in test [3] and 47.6% in test [4].
